# Source: article PMC4357494 (Journal of molecular biology, 2014)
# Where a SMILES comes first, the peptide text is derived from it.
# T1: Bcl-w (residues 1-164) (Homo sapiens, UniProt Q92843)
# T1 sequence (Q92843 1-164): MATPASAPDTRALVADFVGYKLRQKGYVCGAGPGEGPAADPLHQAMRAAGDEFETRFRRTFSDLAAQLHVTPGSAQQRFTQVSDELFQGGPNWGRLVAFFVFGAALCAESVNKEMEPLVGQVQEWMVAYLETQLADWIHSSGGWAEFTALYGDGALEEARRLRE
# B1: Y4eK_18 (designed binder)
# chain: Ac-IWYAQGLKRFGDEFNAYK-NH2
# B2: Bad-BH3, unlabeled 23-residue peptide (peptide)
# chain: Ac-WAAQRYGRELRRMSDEFVDSFKK-NH2
# Legend:
# [1] = system: Mcl-1 2640 cells (Mcl-1 dependent); experiment: BH3 profiling, Mcl-1 2640; format: cell-based, murine; settings: 5 μM peptide
# Summary of the method: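 Myc-driven murine leukemia line, Mcl-1 dependent, grown in RPMI 1640 with 10% FBS and […] 2-mercaptoethanol. Permeabilized cells at 2×10^4/well, triplicate wells, exposed to peptides including 5 μM. JC-1 read-out; depolarization expressed as percentage relative to FCCP (full) and DMSO (none). At least three biological replicates.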
# [2] = system: Bcl-2 3256 cells (Bcl-2 dependent)
# [3] = biological target: T2, Bcl-xL (residues 1-209) (Homo sapiens, UniProt Q07817); experiment: fluorescence polarisation
# [4] = biological target: T3, Bcl-2 (residues 1-217) (Homo sapiens, UniProt P10415); experiment: fluorescence polarisation
# [5] = biological target: T2, Bcl-xL (residues 1-209); experiment: Fluorescence polarization competition binding assay, Bcl-xL
# [6] = biological target: T3, Bcl-2 (residues 1-217); experiment: Fluorescence polarization competition binding assay, Bcl-2
# Summary of the method: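 Human Bcl-2 (residues 1-217), expressed in E. coli. Buffer: 20 mM sodium phosphate, 50 mM NaCl, 1 mM EDTA, 0.001% Triton X, 5% DMSO, pH 7.8, 25 °C. Competition: test peptide serially diluted, 10 nM fluorescein Bim-BH3 added, 15 min at RT, then 50 nM Bcl-2 (final). Anisotropy read over 2-48 h, then curves fit. Direct: titrated protein, 10 nM probe, read 4-24 h.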
# [7] = biological target: OCI-Ly1 cells (Bcl-2 dependent) (Homo sapiens, UniProt P10415)
# [8] = system: DHL10 cells; experiment: BH3 profiling, DHL10; format: cell-based; settings: Bax- and Bak-deleted cell line
# Summary of the method: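 Test peptides (N-acetylated, C-amidated) titrated onto permeabilized Su-DHL10 cells (RPMI 1640, 10% FBS), 2×10^4 cells/well, triplicate wells per concentration. JC-1 fluorescence gives membrane-potential loss, normalized as 1 – [(Dsample–DFCCP)/(DDMSO–DFCCP)] against FCCP and DMSO. EC50 from global fit with linked baselines; at least three biological replicates, 2-3 days of culture apart.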
# [9] = biological target: Mcl-1 (residues 172-327) (Homo sapiens, UniProt Q07820); experiment: Fluorescence polarization binding assay, Mcl-1; settings: for competition with fluorescently labeled Bim-BH3 for binding to Mcl-1 (in words): FP competition
# Summary of the method: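 E. coli-expressed Mcl-1 (residues 172-327) in competition FP: 20 mM sodium phosphate, 50 mM NaCl, 1 mM EDTA, 0.001% Triton X, 5% DMSO, pH 7.8, 25 °C. Serially diluted unlabeled peptide plus 10 nM fluorescein tracer, 15 min, then protein. Tracer is 18-mer Bim-BH3 with 50 nM Mcl-1, or 23-mer Hrk-BH3 with 500 nM Mcl-1.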
# [10] = biological target: primary human platelets (Bcl-xL dependent) (Homo sapiens, UniProt Q07817); settings: primary human platelet samples
# [11] = biological target: T1, Bcl-w (residues 1-164); experiment: Fluorescence polarization competition binding assay, Bcl-w
# Summary of the method: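 E. coli-expressed Bcl-w (residues 1-164), 50 nM final, competed against 10 nM N-terminal fluorescein 18-mer Bim-BH3. Unlabeled peptide serially diluted and premixed with tracer 15 min before protein. Buffer: 20 mM sodium phosphate, 50 mM NaCl, 1 mM EDTA, 0.001% Triton X, 5% DMSO, pH 7.8, 25 °C.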
# [12] = biological target: MDA-MB-231 cells (Bcl-xL dependent) (Homo sapiens, UniProt Q07817)
# [13] = system: Bcl-xL; experiment: Yeast-surface display, dual color fluorescence binding with competitors; set-up: species or system human; settings: 100-fold excess of each competitor, yeast-displayed peptide
# Summary of the method: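 Yeast displaying BH3 peptides incubated with 10 nM Bcl-xL plus 1 μM each of Mcl-1, Bfl-1, Bcl-2 and Bcl-w, competitors premixed. Proteins are E. coli-expressed human constructs. Detection uses primary and labeled secondary antibodies: FITC marks peptide expression, APC marks receptor binding. Flow cytometry with 488 and/or 561 nm excitation.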
# [14] = biological target: Bcl-xL (residues 1-209) (human, UniProt Q07817-1 1-209); experiment: fluorescence polarisation
# [15] = biological target: Bcl-2 (residues 1-217) (human, UniProt P10415 1-217); experiment: fluorescence polarisation
# [16] = FP competition with fluorescein 18-residue Bim-BH3
# T2 sequence (Q07817 1-209): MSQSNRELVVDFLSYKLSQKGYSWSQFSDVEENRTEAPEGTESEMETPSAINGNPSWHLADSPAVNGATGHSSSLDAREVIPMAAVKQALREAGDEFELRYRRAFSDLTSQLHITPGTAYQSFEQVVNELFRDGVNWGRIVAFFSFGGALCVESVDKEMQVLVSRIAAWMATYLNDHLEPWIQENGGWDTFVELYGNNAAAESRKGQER
# Chain of Mcl-1 (residues 172-327) (Q07820 172-327): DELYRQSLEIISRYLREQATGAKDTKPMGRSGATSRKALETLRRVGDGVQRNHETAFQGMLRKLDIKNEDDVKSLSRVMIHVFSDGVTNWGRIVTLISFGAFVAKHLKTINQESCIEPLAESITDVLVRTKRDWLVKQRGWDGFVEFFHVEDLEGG
# T3 sequence (P10415 1-217): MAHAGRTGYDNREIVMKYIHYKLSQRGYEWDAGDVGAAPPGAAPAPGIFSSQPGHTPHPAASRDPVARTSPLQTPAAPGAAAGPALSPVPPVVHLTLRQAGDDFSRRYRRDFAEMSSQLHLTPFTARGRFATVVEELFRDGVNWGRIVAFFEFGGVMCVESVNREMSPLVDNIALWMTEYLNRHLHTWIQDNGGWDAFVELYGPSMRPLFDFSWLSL
# Chain of Bcl-xL (residues 1-209) (human, UniProt Q07817-1 1-209) (Q07817 1-209): as the sequence (Q07817 1-209) above
# Chain of primary human platelets (Bcl-xL dependent) (Q07817 1-209): as above
# Chain of OCI-Ly1 cells (Bcl-2 dependent) (P10415 whole entry): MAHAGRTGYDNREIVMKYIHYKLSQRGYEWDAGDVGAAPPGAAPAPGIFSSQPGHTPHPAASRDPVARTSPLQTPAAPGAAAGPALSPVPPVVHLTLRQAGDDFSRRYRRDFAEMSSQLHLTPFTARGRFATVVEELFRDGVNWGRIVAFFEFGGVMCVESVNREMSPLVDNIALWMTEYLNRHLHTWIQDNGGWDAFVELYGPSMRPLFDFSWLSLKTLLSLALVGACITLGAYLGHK
# Chain of MDA-MB-231 cells (Bcl-xL dependent) (Q07817 1-209): as the sequence (Q07817 1-209) above
# Chain of Bcl-2 (residues 1-217) (human, UniProt P10415 1-217) (P10415 1-217): as the sequence (P10415 1-217) above
molecule,measurement,setting,value
"CC[C@H](C)[C@H](NC(=O)[C@H](CCC(=O)O)NC(=O)[C@H](CCCNC(=N)N)NC(=O)[C@H](C)NC(=O)[C@H](Cc1c[nH]c2ccccc12)NC(=O)[C@H](CCC(N)=O)NC(C)=O)C(=O)NCC(=O)N[C@@H](C)C(=O)N[C@@H](CCC(N)=O)C(=O)N[C@@H](CC(C)C)C(=O)N[C@@H](CCCNC(=N)N)C(=O)N[C@@H](CCCNC(=N)N)C(=O)N[C@@H](CCSC)C(=O)N[C@@H](C)C(=O)N[C@@H](CC(=O)O)C(=O)N[C@@H](CC(=O)O)C(=O)N[C@@H](CC(C)C)C(=O)N[C@@H](CC(N)=O)C(=O)N[C@@H](C)C(=O)N[C@@H](CCC(N)=O)C(=O)N[C@@H](Cc1ccc(O)cc1)C(=O)N[C@@H](CCC(=O)O)C(=O)N[C@@H](CCCNC(=N)N)C(N)=O [Puma, reference compound]",depolarization in the Mcl-1 dependent line (in words),[1],strong response
same,EC50,[2],663 ± 223 nM
Bim-BH3 with the point mutation I2dY (peptide),Ki,[3],< 0.1 nM
same,fold weaker binding than Bim-BH3,[4],5 fold
Bim-BH3 with the point mutation I3dF (peptide),Ki,[3],< 0.1 nM
CC[C@H](C)[C@H](NC(C)=O)C(=O)N[C@@H](Cc1c[nH]c2ccccc12)C(=O)N[C@@H](Cc1ccc(O)cc1)C(=O)N[C@@H](C)C(=O)N[C@@H](CCC(N)=O)C(=O)NCC(=O)N[C@@H](CC(C)C)C(=O)N[C@@H](CCCCN)C(=O)N[C@@H](CCCNC(=N)N)C(=O)N[C@@H](Cc1ccccc1)C(=O)NCC(=O)N[C@@H](CC(=O)O)C(=O)N[C@@H](CCC(=O)O)C(=O)N[C@@H](Cc1ccccc1)C(=O)N[C@@H](CC(N)=O)C(=O)N[C@@H](C)C(=O)N[C@@H](Cc1ccc(O)cc1)C(=O)N[C@@H](CCCCN)C(N)=O [Y4eK_18] (Ac-IWYAQGLKRFGDEFNAYK-NH2),reduction of affinity for Bcl-xL relative to XXA1_Y4eK,[5],~ 18 fold
same,weaker binding to Bcl-2 than parent XXA1_Y4eK,[6],~ 5 fold
same,weaker response than XXA1_Y4eK,[7],3-4 fold
CC[C@H](C)[C@H](NC(=O)[C@H](CCC(=O)O)NC(=O)[C@@H]1CCCN1C(=O)[C@H](CCCNC(=N)N)NC(C)=O)C(=O)N[C@@H](Cc1c[nH]c2ccccc12)C(=O)N[C@@H](Cc1ccc(O)cc1)C(=O)N[C@@H](C)C(=O)N[C@@H](CCC(N)=O)C(=O)NCC(=O)N[C@@H](CC(C)C)C(=O)N[C@@H](CCCCN)C(=O)N[C@@H](CCCNC(=N)N)C(=O)N[C@@H](Cc1ccccc1)C(=O)NCC(=O)N[C@@H](CC(=O)O)C(=O)N[C@@H](CCC(=O)O)C(=O)N[C@@H](Cc1ccccc1)C(=O)N[C@@H](CC(N)=O)C(=O)N[C@@H](C)C(=O)N[C@@H](Cc1ccc(O)cc1)C(=O)N[C@@H](CCCCN)C(N)=O [Y4eK_21] (Ac-RPEIWYAQGLKRFGDEFNAYK-NH2),Ki,[5],0.4 nM
same,Ki,[6],430 nM
same,specificity for Bcl-xL over Bcl-2,[6]; ratio of FP binding constants,~ 1000 fold
same,weaker response than XXA1_Y4eK,[7],3-4 fold
Bim-BH3 with the point mutation R3bK (peptide),Ki,[3],< 0.1 nM
CC[C@H](C)[C@H](NC(=O)[C@H](CCC(=O)O)NC(=O)[C@@H]1CCCN1C(=O)[C@H](CCCNC(=N)N)NC(C)=O)C(=O)N[C@@H](Cc1c[nH]c2ccccc12)C(=O)N[C@@H](Cc1ccc(O)cc1)C(=O)N[C@@H](C)C(=O)N[C@@H](CCC(N)=O)C(=O)N[C@@H](CCC(=O)O)C(=O)N[C@@H](CC(C)C)C(=O)N[C@@H](CCCCN)C(=O)N[C@@H](CCCNC(=N)N)C(=O)N[C@@H](Cc1ccccc1)C(=O)NCC(=O)N[C@@H](CC(=O)O)C(=O)N[C@@H](CCC(=O)O)C(=O)N[C@@H](Cc1ccccc1)C(=O)N[C@@H](CC(N)=O)C(=O)N[C@@H](C)C(=O)N[C@@H](Cc1ccc(O)cc1)C(=O)N[C@@H](Cc1ccc(O)cc1)C(=O)N[C@@H](C)C(=O)N[C@@H](CCCNC(=N)N)C(N)=O [XXA1_G2gE] (Ac-RPEIWYAQELKRFGDEFNAYYAR-NH2),non-specific pore forming activities,[8],None
same,depolarization in the Mcl-1 dependent line (in words),[1],low amount of depolarization
same,Ki,[9],~31 nM
same,competition with fluorescently labeled Bim-BH3 for binding to Mcl-1 (in words),[9],Neither XXA1 nor XXA1_G2gE could compete
same,depolarization of platelets (in words),[10],potent depolarization
same,binding to Bcl-xL relative to XXA1 (in words),[5]; FP competition with 23-mer fluorescently labeled Bim-BH3,bound more tightly than XXA1
same,EC50,[2],141 ± 50 nM
same,binding to Bcl-2 (in words),[6]; [16],bound tighter than XXA1
same,binding to Bcl-w (in words),[11]; [16],bound tighter than XXA1
same,potency relative to Bad,[12],~ 7 fold
"Puma-BH3, unlabeled 23-residue peptide",Ki,[3],2 nM
"Hrk-BH3, unlabeled 23-residue peptide",Ki,[3],10 nM
Bim-BH3 with the point mutation E2gG (peptide),Ki,[3],< 0.1 nM
same,fold weaker binding than Bim-BH3,[4],7 fold
CC[C@H](C)[C@H](NC(=O)[C@H](CCC(=O)O)NC(=O)[C@@H]1CCCN1C(=O)[C@H](CCCNC(=N)N)NC(C)=O)C(=O)N[C@@H](Cc1c[nH]c2ccccc12)C(=O)N[C@@H](Cc1ccc(O)cc1)C(=O)N[C@@H](C)C(=O)N[C@@H](CCC(N)=O)C(=O)NCC(=O)N[C@@H](CC(C)C)C(=O)N[C@@H](CCCCN)C(=O)N[C@@H](CCCNC(=N)N)C(=O)N[C@@H](Cc1ccccc1)C(=O)NCC(=O)N[C@@H](CC(=O)O)C(=O)N[C@@H](CCC(=O)O)C(=O)N[C@@H](Cc1ccccc1)C(=O)N[C@@H](CC(N)=O)C(=O)N[C@@H](C)C(=O)N[C@@H](Cc1ccc(O)cc1)C(=O)N[C@@H](Cc1ccc(O)cc1)C(=O)N[C@@H](C)C(=O)N[C@@H](CCCNC(=N)N)C(N)=O [XXA1] (Ac-RPEIWYAQGLKRFGDEFNAYYAR-NH2),non-specific pore forming activities,[8],None
same,depolarization in the Mcl-1 dependent line (in words),[1],low amount of depolarization
same,competition with fluorescently labeled Bim-BH3 for binding to Mcl-1 (in words),[9],Neither XXA1 nor XXA1_G2gE could compete
same,depolarization of platelets (in words),[10],potent depolarization
same,Ki,[5],≤ 0.1 nM
same,affinity for Bcl-xL (in words),[5]; [16],sub-nanomolar
same,EC50,[2],540 ± 183 nM
same,Kd,[6],~17 nM
same,binding to Bcl-xL in the presence of competitor pro-survival proteins,[13],robust binding
same,weakening of binding to Bcl-w relative to Bim-BH3,[11]; four mutations combined,~ 150 fold
B1,Ki,[14],~2 nM
same,fold weaker binding than XXA1_Y4eK,[15],~5 fold
B2,Ki,[14],≤ 0.1 nM
